CHOP inh: inhibitors of CHOP induction in ER stress response | CHO-K1 CHOP-promoter luciferase, tunicamycin-induced, 15-18 h | inhibition, % at 10 µM | 220,000 compounds, 3.8% hits | AID 2732;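 active = compounds that reduced the stress-induced luciferase reporter signal by more than about 70% of percent inhibition, limit read from the data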;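 note: 0% = tunicamycin plus vehicle and 100% = wells without tunicamycin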
XBP1 UPR activ: adaptive UPR (XBP1) activation. CHO-XBP1 luciferase reporter, IRE1-XBP1 UPR activation, luminescence; percent of tunicamycin response, DMSO as zero. 330,000 compounds, 0.33% hits. activation, % at 20 µM;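 active = versus positive control, 20 µM dose yields 30% or more activation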;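 note: 100% = tunicamycin at 10 µg/mL and 0% = DMSO only wells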
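Material: IRE1-XBP1 luciferase reporter CHO line / Quantity: one thousand reporter cells per well / Buffer or medium: F12 with 10% serum / Compound: 20 µM single concentration, DMSO 1% / Times: 6 h treatment, 37 °C / Detection: Steady-Glo luciferase glow luminescence, 10 min after reagent addition / Benchmarks: tunicamycin high, DMSO low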
CHOP UPR activ: activators of apoptotic arm of unfolded protein response (CHOP); CHO-CHOP luciferase reporter, UPR activation, luminescence; percent of tunicamycin response over DMSO baseline; activation, % at 10 µM; 330,000 compounds, 0.34% hits; AID 449763;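 active = at 10 µM dose, activation of 40% or more, normalized to positive control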;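 note: 100% = tunicamycin at 10 µg/mL and 0% = DMSO alone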
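Material: CHO-CHOP cells, stable luciferase reporter of PERK-eIF2a-CHOP signalling; quantity: 500 reporter cells seeded per well; buffer or medium: F12 medium containing 10% fetal bovine serum; compound: one dose, 10 µM in 0.5% DMSO; incubation: 6 h compound treatment, 37 °C; measured by: Steady-Glo luciferase luminescence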
Jurkat NFkB inh: inhibitors of the PMA/ionomycin-induced NF-kB reporter in Jurkat cells. PMA/ionomycin-induced NF-kB luciferase reporter, luminescence. inhibition, % at 4 µM. 330,000 compounds, 0.53% hits; in the data active = inhibition above about 50%
697 NFkB inh: inhibitors of the PMA/ionomycin-induced NF-kB reporter in 697 B cells. 697 B-cell NF-kB luciferase reporter, 16 h. 330,000 compounds, 0.33% hits. inhibition, % at 4 µM. AID 435022; in the data active = inhibition above about 35%
Active calls of the source: *; · = not tested or not shown; ! = not confirmed by another sample. Shown is part of a subset that was picked to be rich in hits.

SMILES	CHOP inh	XBP1 UPR activ	CHOP UPR activ	Jurkat NFkB inh	697 NFkB inh
O=C(Nc1ccccc1Cc1ccccc1)c1ccccc1NS(=O)(=O)c1ccc(Cl)s1	71*	0	6	12	2
Cc1ccc2nc(C(Cl)(Cl)Cl)nc(N/N=C/c3ccncc3)c2c1	72*	-1	0	-1	2
C=CCN(CC=C)S(=O)(=O)c1ccc(F)cc1	79*	-2	2	11	25
O=C(Nc1ccc(Br)cc1)C(c1ccccc1)c1ccccc1	83*	0	0	4	22
CCn1c(=O)c(C(=O)Nc2ncccc2O)c(O)c2ccccc21	·	-4	3	2	0
O=C(Nc1cccc2cccnc12)c1ccc(Br)o1	77*	1	1	-8	11
CCc1c(C)nc2ncnn2c1NCCc1ccc(Cl)cc1	71*	3	1	35	6
C=CCn1cnc2scc(-c3ccc(C)cc3)c2c1=O	75*	0	-2	-7	27
CCCCC(=O)NC(c1ccc([N+](=O)[O-])cc1)c1c(O)ccc2ccccc12 (stereo not given)	78*	-3	2	20	-26
O=C/C=C/c1c(-c2ccccc2)cc2oc3ccccc3cc1-2	·	5	4	-4	-26
Cc1ccc(S(=O)(=O)CC(=O)Nc2nc(-c3ccccc3)cs2)cc1	90*	-5	1	-1	-21
O=C(CC1C(=O)NCCN1Cc1c(F)cccc1Cl)NC1CCCC1 (stereo not given)	11	0	-3	-8	2
O=C1C=C(c2ccc3ncccc3c2)C[C@@H](c2ccc(F)cc2)C1	·	0	1	22	-10
COc1ccc(CC(=O)NC2CCCCCC2)c(OC)c1	·	-6	-1	-12	-6
CCc1ccc(S(=O)(=O)NCc2csc(C)n2)cc1	·	-4	0	-18	-1
Cc1ccccc1OCc1nc(-c2ccc(Br)o2)no1	84*	6	4	-19	-13
CCOc1cc(/C=N/O)ccc1OCc1ccc(F)cc1	38	6	1	-14	3
CCc1ccc(S(=O)(=O)NCc2cn3c(C)csc3n2)s1	90*	-1	0	-4	-1
COC(=O)[C@@H](CC(C)C)NS(=O)(=O)N(Cc1ccccc1)[C@@H](CC(C)C)C(=O)OC	·	-2	2	-2	1
COc1ccc2nc(NC(=O)C3CCCN(S(=O)(=O)c4c(C)noc4C)C3)sc2c1 (stereo not given)	75*	-4	1	2	11
CC(C(=O)Nc1ccc2c(c1)OCCO2)N(C)Cc1c(F)cccc1Cl (stereo not given)	-8	1	0	1	-13
O=C(N1CCOCC1)C(F)(F)C(F)(F)C(F)(F)C(F)(F)C(=O)N1CCOCC1	-9	-1	-1	1	12
O=C(Nc1ccccc1)C(c1ccccc1)c1ccccc1	·	2	-2	-13	-12
Cc1cc(C)nc(Nc2ncc(O)n2-c2ccc(C)c(C)c2)n1	18	4	-1	9	14
CCCC(=O)Nc1ccc2oc(-c3cncc(Br)c3)nc2c1	-8	-1	3	-119	-111
SMILES	CHOP inh	XBP1 UPR activ	CHOP UPR activ	Jurkat NFkB inh	697 NFkB inh
CCOc1ccc(C(=O)Nc2ccccc2-c2ccccc2)cc1Cl	81*	-2	-3	0	19
C/C(=N\NC(=O)Cc1c[nH]c2ccccc12)c1ccc2ccccc2c1	81*	-2	0	20	-18
COc1ccc(C(=O)c2ccccc2)c2c(O)ccc(C(=O)c3ccccc3)c12	86*	-3	-2	38	-41
Cc1[nH]n(-c2ccccc2)c(=O)c1/C=N/NC(=O)C(C)C	76*	8	38	4	-4
CC(C)c1ccc(Nc2nc(Cl)nc(NCCO)n2)cc1	·	-1	1	-9	-20
Cc1cc([N+](=O)[O-])ccc1NC(=O)CSc1nnc(C)n1C	·	-4	-2	-14	-5
O=C(Cn1nnc2ccccc2c1=O)N[C@@H](Cc1ccccc1)C(=O)O	10	-1	-1	-4	3
O=C1C2C3C=CC(CC3)C2C(=O)N1/N=C/c1ccc(O)cc1 (stereo not given)	30	-1	0	-3	-15
CC(=O)c1c(C)nn(CC(O)COc2ccc3c(c2)CCC3)c1C (stereo not given)	21	-1	0	-6	-53
CC(O)[C@H]1CNC(=O)C(=O)N1CCCCC1CCCCC1 (stereo not given in full)	5	-1	-1	13	-11
O=C(CSc1cccc[n+]1[O-])Nc1ccccc1Oc1ccccc1	-87	15	108*	0	-8
CCCN(CCC)S(=O)(=O)c1ccc(C(=O)Nc2nnc(-c3cccc(OC)c3)o2)cc1	92*	4	5	-13	-64
CC(C)(CC(=O)N1CCN(c2ccc(Cl)cc2)CC1)CC1=NS(=O)(=O)c2ccccc2N1	71*	2	6	5	-14
COc1ccccc1-c1c(C)nn2c(N3CCCCCC3)cc(C)nc12	90*	-1	-3	1	-34
Clc1cc(Cl)c(OCc2nc(-c3ccccn3)no2)cc1Cl	96*	2	1	-116	-141
NC(=O)CC(NC(=O)Cc1cccc2ccccc12)c1ccc(N2CCN(c3ccccc3)CC2)c([N+](=O)[O-])c1 (stereo not given)	87*	-3	4	14	0
CC1CCCCC12NC(=O)N(CC(=O)N1CCN(C(=O)c3cccs3)CC1)C2=O (stereo not given)	·	-1	-2	-14	16
COc1cccc(-c2csc(N3CCN(C(=S)Nc4ccccc4)CC3)n2)c1	39	-1	1	-15	2
CN(C)S(=O)(=O)c1ccc(NC(=O)CN2CCCc3ccccc32)cc1	-3	-2	0	6	9
Clc1ccccc1C(c1ccccc1)(c1ccccc1)n1ccnc1	88*!	-5	12	-1	8
COc1ccc(NC(=O)NCCCN2CCN(c3cc(C)ccc3C)CC2)cc1	72*	-6	-1	6	27
O=C(Cc1ccccc1F)Nc1nc(-c2cccnc2)cs1	81*	1	3	4	9
COC(=O)c1ccccc1S(=O)c1snnc1C (stereo not given)	11	0	-2	7	4
